For series [1], the system named is Staphylococcus aureus. The series is described as follows: Antibacterial activity against methicillin-susceptible Staphylococcus aureus M923 assessed as growth inhibition after 18 to 24 hrs by broth microdilution method. In kind it is functional. In a few lines:
(§1)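 CLSI broth microdilution against S. aureus isolates. Two-fold serial dilutions were made in Mueller-Hinton broth, with DMSO as the compound solvent. An equal volume of inoculum (1 × 10⁶ CFU/mL) was added to each well. MIC was taken as the lowest concentration giving no visible turbidity of the medium.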

In series [2] the test system is Staphylococcus aureus. The series is described as follows: Antibacterial activity against methicillin-resistant Staphylococcus aureus F511 assessed as growth inhibition after 18 to 24 hrs by broth microdilution method. Format: functional. In a few lines:
(§2)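 CLSI broth microdilution: serial 2-fold dilutions of each compound in Mueller-Hinton broth, with DMSO as solvent. An equal volume of inoculum (1 × 10⁶ CFU/mL) is added to each well holding the dilutions. MIC is the lowest concentration causing no visible turbidity. Values are expressed in […]. Clinical MRSA collection isolates 433 and F511, and reference strain Mu50.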

Series [3] deals with Staphylococcus aureus. In words: Antibacterial activity against methicillin-resistant Staphylococcus aureus 433 assessed as growth inhibition after 18 to 24 hrs by broth microdilution method. In kind it is functional. In a few lines:
as §2

The subject of series [4] is Staphylococcus aureus. In words: Antibacterial activity against methicillin-resistant Staphylococcus aureus ATCC 700699 assessed as growth inhibition after 18 to 24 hrs by broth microdilution method. Format: functional. In a few lines: as §2
For series [5], the system named is Staphylococcus aureus. In words: Antibacterial activity against methicillin-susceptible Staphylococcus aureus ATCC 29213 assessed as growth inhibition after 18 to 24 hrs by broth microdilution method. In kind it is functional. In a few lines: as §1
For series [6], the system named is HepG2. In words: Cytotoxicity against human HepG2 cells assessed as reduction of cell viability at 5 to 400 ug/ml by MTT assay. In kind it is cell-based. In a few lines: (§3)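 Cells were exposed to increasing compound concentrations, with a DMSO solvent control. HepG2 and HaCaT were grown in DMEM, and PK15 in DMEM/M199 (1:1), all with 10% heat-inactivated fetal serum. MTT (5 mg/mL stock, 1.2 mM final) was added for 1 h 30 min at 37 °C. The reaction was stopped with 90% ethanol, cells were spun at 800 × g for 10 min, and A570 was read. Values are means ± S.E. of 3 experiments run in triplicate.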

The test system of series [7] is HaCaT. In words: Cytotoxicity against human HaCaT cells assessed as induction of cell death at => 25 ug/ml by MTT assay relative to control. In kind it is cell-based. In a few lines:
as §3

In series [8] the test system is HaCaT. The series is described as follows: Cytotoxicity against human HaCaT cells assessed as reduction of cell viability at 5 ug/ml by MTT assay. In kind it is cell-based. In a few lines:
as §3

A short description of series [9]: Cytotoxicity against porcine PK-15 cells assessed as reduction of cell viability at 100 ug/ml by MTT assay relative to control. Format: cell-based, Sus scrofa. The settings on record: pig. In a few lines:
as §3

The nature of series [10]: Cytotoxicity against porcine PK-15 cells assessed as reduction of cell viability at 200 to 400 ug/ml by MTT assay relative to control. Format: cell-based, Sus scrofa. As to conditions: pig; call rule not given here. In a few lines:
as §3

Series [11] can be described thus: Cytotoxicity against porcine PK-15 cells assessed as reduction of cell viability by MTT assay. In kind it is cell-based, Sus scrofa. The settings on record: pig. In a few lines: as §3
Series [12] can be described thus: Cytotoxicity against porcine PK-15 cells assessed as reduction of cell viability at 25 to 200 ug/ml by MTT assay. In kind it is cell-based, Sus scrofa. As to conditions: pig. In a few lines: as §3
In series [13] the test system is HepG2. In words: Cytotoxicity against human HepG2 cells assessed as reduction of cell viability at 400 ug/ml by MTT assay relative to control. In kind it is cell-based. In a few lines:
as §3

Series [14] has as its system HepG2. In words: Cytotoxicity against human HepG2 cells assessed as reduction of cell viability at 50 ug/ml by MTT assay. Format: cell-based. In a few lines:
as §3

The subject of series [15] is HaCaT. The series is described as follows: Cytotoxicity against human HaCaT cells assessed as cell death at 200 to 400 ug/ml by MTT assay relative to control. In kind it is cell-based. In a few lines: as §3
The nature of series [16]: Cytotoxicity against porcine PK-15 cells assessed as reduction of cell viability at 5 ug/ml by MTT assay relative to control. Format: cell-based, Sus scrofa. As to conditions: pig. In a few lines: as §3
Series [17] in a line: Cytotoxicity against porcine PK-15 cells assessed as reduction of cell viability at 5 to 400 ug/ml by MTT assay. Format: cell-based, Sus scrofa. As to conditions: pig. In a few lines:
as §3

≈ marks a conversion by molar mass, not a printed value. Some results are limits rather than exact numbers.

In the case of `Cc1noc(-c2ccc(N3CC(CI)OC3=O)cc2)n1` (racemic), the minimal inhibitory concentration (MIC) is > 50 µg/mL in [1]; 50 µg/mL (≈ 130 µM) in series [2]; 25 µg/mL (≈ 64.9 µM) in [3]; 50 µg/mL (≈ 130 µM) in series [4]; > 50 µg/mL in series [5].

Regarding `Cc1noc(-c2ccc(N3CC(CI)OC3=O)cc2F)n1` (racemic), the minimum inhibitory concentration (MIC) in series [1] is > 50 µg/mL; in series [2], > 50 µg/mL; in series [3] it was 50 µg/mL (≈ 124 µM); in [4], 50 µg/mL (≈ 124 µM); in series [5], > 50 µg/mL.

On to `Cc1noc(-c2ccc(N3CC(CN=[N+]=[N-])OC3=O)cc2)n1` (racemic), for which the minimal inhibitory concentration (MIC) in series [1], in series [2], in series [3], in series [4] and in series [5] was > 50 µg/mL each time.

For the compound `Cc1noc(-c2ccc(N3CC(CN=[N+]=[N-])OC3=O)cc2F)n1` (racemic), the MIC in series [1], in series [2], in [3], in [4] and in [5] was > 50 µg/mL each time.

Consider `CC(=O)NCC1CN(c2ccc(-c3nc(C)no3)cc2)C(=O)O1` (racemic), for which the minimal inhibitory concentration (MIC) in series [1] came to 6.25 µg/mL (≈ 19.8 µM); in series [2], 12.5 µg/mL (≈ 39.5 µM); in series [3], 1.6 µg/mL (≈ 5.06 µM); in series [4], 6.25 µg/mL (≈ 19.8 µM); in series [5] it was 12.5 µg/mL (≈ 39.5 µM).

As for `CC(=O)NCC1CN(c2ccc(-c3nc(C)no3)c(F)c2)C(=O)O1` (racemic), the MIC amounted to 6.25 µg/mL (≈ 18.7 µM) in series [1]; 12.5 µg/mL (≈ 37.4 µM) in series [2]; 1.6 µg/mL (≈ 4.79 µM) in [3]; 6.25 µg/mL (≈ 18.7 µM) in series [4]; 12.5 µg/mL (≈ 37.4 µM) in series [5].

Take `CC(=S)NCC1CN(c2ccc(-c3nc(C)no3)cc2)C(=O)O1` (racemic): the Activity result in [6] was “Toxic”; in series [7] it was > 60%; in [8], “Toxic”; in series [9] it was 70%; in series [10] it was > 90%; in [11] it was “Dose-dependent effect”. In addition, the minimal inhibitory concentration (MIC) in [1] was 1.6 µg/mL (≈ 4.81 µM); in series [2] it was 1.6 µg/mL (≈ 4.81 µM); in series [3], 1.6 µg/mL (≈ 4.81 µM); in [4], ≤ 0.4 µg/mL; in [5], 3.13 µg/mL (≈ 9.42 µM).

As for `CC(=S)NCC1CN(c2ccc(-c3nc(C)no3)c(F)c2)C(=O)O1` (racemic), the Activity entry is given as “Toxic” in series [12]; 40% in [13]; “Toxic” in series [14]; > 50% in series [15]; < 10% in series [16]. Besides, the minimal inhibitory concentration (MIC) in series [1] is 1.6 µg/mL (≈ 4.57 µM); in [2], 1.6 µg/mL (≈ 4.57 µM); in series [3], 0.8 µg/mL (≈ 2.28 µM); in series [4], ≤ 0.4 µg/mL; in series [5] it was 1.6 µg/mL (≈ 4.57 µM).

Turning to `Cc1noc(-c2ccc(N3CC(Cn4cccn4)OC3=O)cc2)n1` (racemic), the minimal inhibitory concentration (MIC) in series [1], in [2], in [3], in [4] and in series [5] was > 50 µg/mL each time.

For the compound `Cc1noc(-c2ccc(N3CC(Cn4cccn4)OC3=O)cc2F)n1` (racemic), the MIC in series [1], in [2], in [3], in series [4] and in series [5] was > 50 µg/mL throughout.

For the compound `Cc1noc(-c2ccc(N3CC(Cn4ccnc4)OC3=O)cc2)n1` (racemic), the MIC in series [1], in [2], in series [3], in [4] and in [5] was > 50 µg/mL throughout.

As for `Cc1noc(-c2ccc(N3CC(Cn4ccnc4)OC3=O)cc2F)n1` (racemic), the MIC in series [1], in [2], in series [3], in series [4] and in [5] was > 50 µg/mL throughout.

Take `Cc1noc(-c2ccc(N3CC(Cn4cncn4)OC3=O)cc2)n1` (racemic): the MIC in series [1], in series [2], in series [3], in series [4] and in [5] was > 50 µg/mL each time.

As for `Cc1noc(-c2ccc(N3CC(Cn4cncn4)OC3=O)cc2F)n1` (racemic), the minimum inhibitory concentration (MIC) in series [1], in [2], in series [3], in [4] and in series [5] was > 50 µg/mL in each case.

As for `CC(=O)NC[C@H]1CN(c2ccc(N3CCOCC3)c(F)c2)C(=O)O1` [LINEZOLID], the results for the Activity entry in [15], in series [17] and in series [6] were “Toxic”, “Non-toxic” and “Non-toxic”, respectively. The minimal inhibitory concentration (MIC) in series [1] was 3.13 µg/mL (≈ 9.28 µM); in series [2], 3.13 µg/mL (≈ 9.28 µM); in series [3] it was 1.6 µg/mL (≈ 4.74 µM); in series [4], 0.8 µg/mL (≈ 2.37 µM); in series [5], ≤ 0.4 µg/mL.

(Values after ChEMBL document CHEMBL2401714, “New linezolid-like 1,2,4-oxadiazoles active against Gram-positive multiresistant pathogens” (Eur J Med Chem, 2013).)
